In ChEMBL document CHEMBL1154956, “Stereospecific synthesis of oximes and oxime ethers of 3-azabicycles: A SAR study towards antimicrobial agents” (2010):
In brackets after ≈: the same amount, converted by molar mass.

system: Bacillus subtilis; assay: Antibacterial activity against Bacillus subtilis by NCCLS broth microdilution method; type: functional; conditions: not given

SMILES | MIC90 [µg/mL]
CON=C1C2CC(C)CC1C(c1ccccc1Cl)NC2c1ccccc1Cl (stereo in doubt; 58a) | 8 (≈ 19.8 µM)
CC1CC2C(=NO)C(C1)C(c1ccccc1Cl)NC2c1ccccc1Cl (stereo in doubt; 52b) | 64 (≈ 164 µM)
CC1CC2C(=NO)C(C1)C(c1cccc(F)c1)NC2c1cccc(F)c1 (stereo in doubt; 50b) | >128
CC1CC2C(=NO)C(C1)C(c1ccccc1F)NC2c1ccccc1F (stereo in doubt; 49b) | 32 (≈ 89.8 µM)

same assay, conditions: Bacillus subtilis; read-out: MIC90

SMILES | MIC90 [µg/mL]
CC12CCCC(/C1=N\O)C(c1ccccc1Br)NC2c1ccccc1Br (stereo not drawn) | 128 (≈ 268 µM)
Cc1ccc(C2NC(c3ccc(C)cc3)C3(C)CCCC2/C3=N\O)cc1 (stereo not drawn) | 128 (≈ 367 µM)
CO/N=C1\C2CCCC1(C)C(c1cccc(Cl)c1)NC2c1cccc(Cl)c1 (stereo not drawn) | 128 (≈ 317 µM)
CC1CC2C(=NO)C(C1)C(c1ccccc1F)NC2c1ccccc1F (stereo in doubt; 49a) | 16 (≈ 44.9 µM)
COc1ccc(C2NC(c3ccc(OC)cc3)C3(C)CCCC2/C3=N\O)cc1 (stereo not drawn) | 128 (≈ 336 µM)
CC12CCCC(/C1=N\O)C(c1ccccc1Cl)NC2c1ccccc1Cl (stereo not drawn) | 64 (≈ 164 µM)
CC1CC2C(=NO)C(C1)C(c1ccc(Cl)cc1)NC2c1ccc(Cl)cc1 (stereo not drawn) | 32 (≈ 82.2 µM)

system: Staphylococcus aureus; assay: Antibacterial activity against Staphylococcus aureus by NCCLS broth microdilution method; type: functional; conditions: not given

SMILES | MIC90 [µg/mL]
CC1CC2C(=NO)C(C1)C(c1ccccc1F)NC2c1ccccc1F (stereo in doubt; 49a) | 8 (≈ 22.4 µM)
CC1CC2C(=NO)C(C1)C(c1ccccc1Cl)NC2c1ccccc1Cl (stereo in doubt; 52b) | 16 (≈ 41.1 µM)
CC1CC2C(=NO)C(C1)C(c1cccc(F)c1)NC2c1cccc(F)c1 (stereo in doubt; 50b) | 32 (≈ 89.8 µM)
CC1CC2C(=NO)C(C1)C(c1ccccc1F)NC2c1ccccc1F (stereo in doubt; 49b) | 32 (≈ 89.8 µM)

same assay, conditions: Staphylococcus aureus; read-out: MIC90

SMILES | MIC90 [µg/mL]
CC12CCCC(/C1=N\O)C(c1ccccc1Br)NC2c1ccccc1Br (stereo not drawn) | 64 (≈ 134 µM)
Cc1ccc(C2NC(c3ccc(C)cc3)C3(C)CCCC2/C3=N\O)cc1 (stereo not drawn) | 128 (≈ 367 µM)
CO/N=C1\C2CCCC1(C)C(c1cccc(Cl)c1)NC2c1cccc(Cl)c1 (stereo not drawn) | 64 (≈ 159 µM)
COc1ccc(C2NC(c3ccc(OC)cc3)C3(C)CCCC2/C3=N\O)cc1 (stereo not drawn) | 32 (≈ 84.1 µM)
CON=C1C2CC(C)CC1C(c1ccccc1Cl)NC2c1ccccc1Cl (stereo in doubt; 58a) | 4 (≈ 9.92 µM)
CC12CCCC(/C1=N\O)C(c1ccccc1Cl)NC2c1ccccc1Cl (stereo not drawn) | 8 (≈ 20.5 µM)
CC1CC2C(=NO)C(C1)C(c1ccc(Cl)cc1)NC2c1ccc(Cl)cc1 (stereo not drawn) | 32 (≈ 82.2 µM)

system: Klebsiella pneumoniae; assay: Antibacterial activity against Klebsiella pneumoniae by NCCLS broth microdilution method; type: functional; conditions: not given

SMILES | MIC90 [µg/mL]
CC1CC2C(=NO)C(C1)C(c1ccccc1F)NC2c1ccccc1F (stereo in doubt; 49a) | 16 (≈ 44.9 µM)
CON=C1C2CC(C)CC1C(c1ccccc1Cl)NC2c1ccccc1Cl (stereo in doubt; 58a) | 4 (≈ 9.92 µM)
CC1CC2C(=NO)C(C1)C(c1ccccc1Cl)NC2c1ccccc1Cl (stereo in doubt; 52b) | 32 (≈ 82.2 µM)
CC1CC2C(=NO)C(C1)C(c1cccc(F)c1)NC2c1cccc(F)c1 (stereo in doubt; 50b) | 64 (≈ 180 µM)
CC1CC2C(=NO)C(C1)C(c1ccccc1F)NC2c1ccccc1F (stereo in doubt; 49b) | 64 (≈ 180 µM)

same assay, conditions: Klebsiella pneumoniae; read-out: MIC90

SMILES | MIC90 [µg/mL]
CC12CCCC(/C1=N\O)C(c1ccccc1Br)NC2c1ccccc1Br (stereo not drawn) | 128 (≈ 268 µM)
Cc1ccc(C2NC(c3ccc(C)cc3)C3(C)CCCC2/C3=N\O)cc1 (stereo not drawn) | > 128
CO/N=C1\C2CCCC1(C)C(c1cccc(Cl)c1)NC2c1cccc(Cl)c1 (stereo not drawn) | 32 (≈ 79.3 µM)
COc1ccc(C2NC(c3ccc(OC)cc3)C3(C)CCCC2/C3=N\O)cc1 (stereo not drawn) | 64 (≈ 168 µM)
CC12CCCC(/C1=N\O)C(c1ccccc1Cl)NC2c1ccccc1Cl (stereo not drawn) | 16 (≈ 41.1 µM)
CC1CC2C(=NO)C(C1)C(c1ccc(Cl)cc1)NC2c1ccc(Cl)cc1 (stereo not drawn) | 16 (≈ 41.1 µM)

system: Pseudomonas aeruginosa; assay: Antibacterial activity against Pseudomonas aeruginosa by NCCLS broth microdilution method; type: functional; conditions: not given

SMILES | MIC90 [µg/mL]
CC1CC2C(=NO)C(C1)C(c1ccccc1F)NC2c1ccccc1F (stereo in doubt; 49a) | 32 (≈ 89.8 µM)
CON=C1C2CC(C)CC1C(c1ccccc1Cl)NC2c1ccccc1Cl (stereo in doubt; 58a) | 4 (≈ 9.92 µM)
CC1CC2C(=NO)C(C1)C(c1ccccc1Cl)NC2c1ccccc1Cl (stereo in doubt; 52b) | >128
CC1CC2C(=NO)C(C1)C(c1cccc(F)c1)NC2c1cccc(F)c1 (stereo in doubt; 50b) | 32 (≈ 89.8 µM)
CC1CC2C(=NO)C(C1)C(c1ccccc1F)NC2c1ccccc1F (stereo in doubt; 49b) | 128 (≈ 359 µM)

same assay, conditions: Pseudomonas aeruginosa; read-out: MIC90

SMILES | MIC90 [µg/mL]
CC12CCCC(/C1=N\O)C(c1ccccc1Br)NC2c1ccccc1Br (stereo not drawn) | > 128
Cc1ccc(C2NC(c3ccc(C)cc3)C3(C)CCCC2/C3=N\O)cc1 (stereo not drawn) | > 128
CO/N=C1\C2CCCC1(C)C(c1cccc(Cl)c1)NC2c1cccc(Cl)c1 (stereo not drawn) | 64 (≈ 159 µM)
COc1ccc(C2NC(c3ccc(OC)cc3)C3(C)CCCC2/C3=N\O)cc1 (stereo not drawn) | > 128
CC12CCCC(/C1=N\O)C(c1ccccc1Cl)NC2c1ccccc1Cl (stereo not drawn) | 32 (≈ 82.2 µM)
CC1CC2C(=NO)C(C1)C(c1ccc(Cl)cc1)NC2c1ccc(Cl)cc1 (stereo not drawn) | 32 (≈ 82.2 µM)

system: Candida albicans; assay: Antifungal activity against Candida albicans by NCCLS broth microdilution method; type: functional; conditions: not given
How it was run: (§1)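 MIC90 was taken as the lowest concentration that inhibited 90% of pathogen growth after incubation, reported in μg/mL. Broth dilution followed the NCCLS reference standards: M27-A for yeasts and the proposed standard for conidium-forming filamentous fungi. Fluconazole was the reference drug.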

SMILES | MIC90 [µg/mL]
CC1CC2C(=NO)C(C1)C(c1ccccc1F)NC2c1ccccc1F (stereo in doubt; 49a) | 64 (≈ 180 µM)
CC1CC2C(=NO)C(C1)C(c1ccccc1Cl)NC2c1ccccc1Cl (stereo in doubt; 52b) | 4 (≈ 10.3 µM)
CC1CC2C(=NO)C(C1)C(c1cccc(F)c1)NC2c1cccc(F)c1 (stereo in doubt; 50b) | 64 (≈ 180 µM)
CC1CC2C(=NO)C(C1)C(c1ccccc1F)NC2c1ccccc1F (stereo in doubt; 49b) | 16 (≈ 44.9 µM)

same assay, conditions: Candida albicans; read-out: MIC90

SMILES | MIC90 [µg/mL]
CC12CCCC(/C1=N\O)C(c1ccccc1Br)NC2c1ccccc1Br (stereo not drawn) | 64 (≈ 134 µM)
Cc1ccc(C2NC(c3ccc(C)cc3)C3(C)CCCC2/C3=N\O)cc1 (stereo not drawn) | 128 (≈ 367 µM)
CO/N=C1\C2CCCC1(C)C(c1cccc(Cl)c1)NC2c1cccc(Cl)c1 (stereo not drawn) | 32 (≈ 79.3 µM)
COc1ccc(C2NC(c3ccc(OC)cc3)C3(C)CCCC2/C3=N\O)cc1 (stereo not drawn) | 128 (≈ 336 µM)
CON=C1C2CC(C)CC1C(c1ccccc1Cl)NC2c1ccccc1Cl (stereo in doubt; 58a) | 8 (≈ 19.8 µM)
CC12CCCC(/C1=N\O)C(c1ccccc1Cl)NC2c1ccccc1Cl (stereo not drawn) | 64 (≈ 164 µM)
CC1CC2C(=NO)C(C1)C(c1ccc(Cl)cc1)NC2c1ccc(Cl)cc1 (stereo not drawn) | 64 (≈ 164 µM)

system: Candida parapsilosis; assay: Antifungal activity against Candida parapsilosis by NCCLS broth microdilution method; type: functional; conditions: not given; how it was run: as §1

SMILES | MIC90 [µg/mL]
CC1CC2C(=NO)C(C1)C(c1ccccc1F)NC2c1ccccc1F (stereo in doubt; 49a) | 128 (≈ 359 µM)
CON=C1C2CC(C)CC1C(c1ccccc1Cl)NC2c1ccccc1Cl (stereo in doubt; 58a) | 16 (≈ 39.7 µM)
CC1CC2C(=NO)C(C1)C(c1ccccc1Cl)NC2c1ccccc1Cl (stereo in doubt; 52b) | 16 (≈ 41.1 µM)
CC1CC2C(=NO)C(C1)C(c1cccc(F)c1)NC2c1cccc(F)c1 (stereo in doubt; 50b) | 32 (≈ 89.8 µM)
CC1CC2C(=NO)C(C1)C(c1ccccc1F)NC2c1ccccc1F (stereo in doubt; 49b) | 32 (≈ 89.8 µM)

same assay, conditions: Lodderomyces parapsilosis; read-out: MIC90

SMILES | MIC90 [µg/mL]
CC12CCCC(/C1=N\O)C(c1ccccc1Br)NC2c1ccccc1Br (stereo not drawn) | 64 (≈ 134 µM)
Cc1ccc(C2NC(c3ccc(C)cc3)C3(C)CCCC2/C3=N\O)cc1 (stereo not drawn) | > 128
CO/N=C1\C2CCCC1(C)C(c1cccc(Cl)c1)NC2c1cccc(Cl)c1 (stereo not drawn) | 32 (≈ 79.3 µM)
COc1ccc(C2NC(c3ccc(OC)cc3)C3(C)CCCC2/C3=N\O)cc1 (stereo not drawn) | > 128
CC12CCCC(/C1=N\O)C(c1ccccc1Cl)NC2c1ccccc1Cl (stereo not drawn) | 8 (≈ 20.5 µM)
CC1CC2C(=NO)C(C1)C(c1ccc(Cl)cc1)NC2c1ccc(Cl)cc1 (stereo not drawn) | 64 (≈ 164 µM)

system: Aspergillus niger; assay: Antifungal activity against Aspergillus niger by NCCLS broth microdilution method; type: functional; conditions: not given; how it was run: as §1

SMILES | MIC90 [µg/mL]
CC1CC2C(=NO)C(C1)C(c1ccccc1F)NC2c1ccccc1F (stereo in doubt; 49a) | 64 (≈ 180 µM)
CON=C1C2CC(C)CC1C(c1ccccc1Cl)NC2c1ccccc1Cl (stereo in doubt; 58a) | 32 (≈ 79.3 µM)
CC1CC2C(=NO)C(C1)C(c1ccccc1Cl)NC2c1ccccc1Cl (stereo in doubt; 52b) | 32 (≈ 82.2 µM)
CC1CC2C(=NO)C(C1)C(c1cccc(F)c1)NC2c1cccc(F)c1 (stereo in doubt; 50b) | 32 (≈ 89.8 µM)
CC1CC2C(=NO)C(C1)C(c1ccccc1F)NC2c1ccccc1F (stereo in doubt; 49b) | 4 (≈ 11.2 µM)

same assay, conditions: Aspergillus niger; read-out: MIC90

SMILES | MIC90 [µg/mL]
CC12CCCC(/C1=N\O)C(c1ccccc1Br)NC2c1ccccc1Br (stereo not drawn) | 128 (≈ 268 µM)
Cc1ccc(C2NC(c3ccc(C)cc3)C3(C)CCCC2/C3=N\O)cc1 (stereo not drawn) | 64 (≈ 184 µM)
CO/N=C1\C2CCCC1(C)C(c1cccc(Cl)c1)NC2c1cccc(Cl)c1 (stereo not drawn) | 128 (≈ 317 µM)
COc1ccc(C2NC(c3ccc(OC)cc3)C3(C)CCCC2/C3=N\O)cc1 (stereo not drawn) | 128 (≈ 336 µM)
CC12CCCC(/C1=N\O)C(c1ccccc1Cl)NC2c1ccccc1Cl (stereo not drawn) | 16 (≈ 41.1 µM)
CC1CC2C(=NO)C(C1)C(c1ccc(Cl)cc1)NC2c1ccc(Cl)cc1 (stereo not drawn) | 32 (≈ 82.2 µM)

system: Cryptococcus neoformans; assay: Antifungal activity against Cryptococcus neoformans by NCCLS broth microdilution method; type: functional; conditions: not given; how it was run: as §1

SMILES | MIC90 [µg/mL]
CC1CC2C(=NO)C(C1)C(c1ccccc1F)NC2c1ccccc1F (stereo in doubt; 49a) | 64 (≈ 180 µM)
CON=C1C2CC(C)CC1C(c1ccccc1Cl)NC2c1ccccc1Cl (stereo in doubt; 58a) | 16 (≈ 39.7 µM)
CC1CC2C(=NO)C(C1)C(c1ccccc1Cl)NC2c1ccccc1Cl (stereo in doubt; 52b) | 64 (≈ 164 µM)
CC1CC2C(=NO)C(C1)C(c1cccc(F)c1)NC2c1cccc(F)c1 (stereo in doubt; 50b) | 64 (≈ 180 µM)
CC1CC2C(=NO)C(C1)C(c1ccccc1F)NC2c1ccccc1F (stereo in doubt; 49b) | 16 (≈ 44.9 µM)

same assay, conditions: Cryptococcus neoformans; read-out: MIC90

SMILES | MIC90 [µg/mL]
CC12CCCC(/C1=N\O)C(c1ccccc1Br)NC2c1ccccc1Br (stereo not drawn) | > 128
Cc1ccc(C2NC(c3ccc(C)cc3)C3(C)CCCC2/C3=N\O)cc1 (stereo not drawn) | 128 (≈ 367 µM)
CO/N=C1\C2CCCC1(C)C(c1cccc(Cl)c1)NC2c1cccc(Cl)c1 (stereo not drawn) | 64 (≈ 159 µM)
COc1ccc(C2NC(c3ccc(OC)cc3)C3(C)CCCC2/C3=N\O)cc1 (stereo not drawn) | > 128
CC12CCCC(/C1=N\O)C(c1ccccc1Cl)NC2c1ccccc1Cl (stereo not drawn) | 8 (≈ 20.5 µM)
CC1CC2C(=NO)C(C1)C(c1ccc(Cl)cc1)NC2c1ccc(Cl)cc1 (stereo not drawn) | 64 (≈ 164 µM)
